Growth and GI50 data for two compounds are collected here from ChEMBL document CHEMBL2380254, “Optimization of tocotrienols as antiproliferative and antimigratory leads” (Eur J Med Chem, 2013).

Holding throughout (format): functional
The subject of one experiment is BT-549. In words: Growth inhibition of human BT549 cells assessed as cell growth at 10 uM after 48 hrs by sulforhodamine B assay. The settings on record: BT-549, 48 h, read-out: Activity. In outline:
(§1)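 NCI-60 single-dose screen at 10 µM: cells in RPMI 1640 with 5% FBS, preincubated 24 h, then exposed 48 h at 37 °C. TCA fixation (16% final for suspension cells), SRB staining, absorbance 515 nm. Percent growth relative to time-zero and untreated control plates; negative values indicate cell kill.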

In a further experiment the test system is OVCAR-8. Briefly: Growth inhibition of human OVCAR8 cells assessed as cell growth at 10 uM after 48 hrs by sulforhodamine B assay. The settings on record: OVCAR-8, 48 h, read-out: Activity. A digest of the protocol: (§2)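 Single-dose NCI-60 screen: adherent cells in RPMI 1640 with 5% FBS were exposed to 10 µM for 48 h at 37 °C after a 24 h preincubation. They were fixed in situ with cold TCA (10% final), stained with 0.4% SRB in 1% acetic acid, solubilized in 10 mM Tris base, and read at 515 nm. Percent growth was taken relative to time-zero and control plates.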

The test system of the next experiment is SK-MEL-2. In words: Growth inhibition of human SK-MEL-2 cells assessed as cell growth at 10 uM after 48 hrs by sulforhodamine B assay. The settings on record: SK-MEL-2, 48 h, read-out: Activity. In outline:
as §2

Another experiment has as its system LOX IMVI. In words: Growth inhibition of human LOXIMVI cells assessed as cell growth at 10 uM after 48 hrs by sulforhodamine B assay. The settings on record: read-out: Activity. In outline: as §1
Another experiment relates to HCT-15. In words: Growth inhibition of human HCT15 cells assessed as cell growth at 10 uM after 48 hrs by sulforhodamine B assay. To be noted: HCT-15, 48 h, read-out: Activity. A digest of the protocol:
as §1

The test system of the next experiment is NCI-H522. In words: Growth inhibition of human NCI-H522 cells assessed as cell growth at 10 uM after 48 hrs by sulforhodamine B assay. The settings on record: NCI-H522, 48 h, read-out: Activity. A digest of the protocol: as §2
Another experiment deals with NCI-H322M. In words: Growth inhibition of human NCI-H322M cells assessed as cell growth at 10 uM after 48 hrs by sulforhodamine B assay. The settings on record: read-out: Activity. A digest of the protocol:
as §2

Another experiment has as its system HOP-62. Briefly: Growth inhibition of human HOP62 cells assessed as cell growth at 10 uM after 48 hrs by sulforhodamine B assay. The settings on record: HOP-62, 48 h, read-out: Activity. In outline:
as §1

The next experiment relates to RPMI-8226. Briefly: Growth inhibition of human RPMI8226 cells assessed as cell growth at 10 uM after 48 hrs by sulforhodamine B assay. To be noted: RPMI-8226, 48 h, read-out: Activity. In outline: (§3)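 Single 10 µM dose applied to suspension cells in RPMI 1640 with 5% FBS and 2 mM L-glutamine for 48 h at 37 °C. Settled cells were fixed with 80% TCA (16% final), stained with SRB, and read at 515 nm. Percent growth was calculated against time-zero and untreated control optical densities.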

Experiment [1] deals with MOLT-4. Briefly: Growth inhibition of human MOLT4 cells assessed as cell growth at 10 uM after 48 hrs by sulforhodamine B assay. To be noted: MOLT-4, 48 h, read-out: Activity. In outline:
as §3

The subject of the next experiment is UO-31. In words: Growth inhibition of human UO31 cells after 48 hrs by sulforhodamine B assay. To be noted: UO-31, 48 h. A digest of the protocol: (§4)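 NCI-60 five-dose screen. Cells were grown in RPMI 1640 with 5% FBS and 2 mM L-glutamine, plated at 5000–40,000 cells/well and incubated 24 h before dosing, with T0 plates TCA-fixed. DMSO stocks were diluted to doses of […] and exposed 48 h at 37 °C, 5% CO2. Cells were fixed with cold TCA (final 10%, 60 min, 4 °C), stained with 0.4% SRB in 1% acetic acid for 10 min, solubilized in 10 mM trizma base and read at 515 nm. GI50 is where 100×(T−T0)/(C−T0)=50.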

The next experiment relates to SN12C. In words: Growth inhibition of human SN12C cells after 48 hrs by sulforhodamine B assay. A digest of the protocol:
as §4

A further experiment has as its system CAKI-1. Briefly: Growth inhibition of human CAKI-1 cells after 48 hrs by sulforhodamine B assay. To be noted: CAKI-1, 48 h. In outline: (§5)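 NCI-60 screen: cells in RPMI 1640 with 5% FBS and 2 mM glutamine, 5000–40,000 cells/well, preincubated 24 h. Five concentrations (10-fold dilutions; 100 to 0.001 µM) applied for 48 h at 37 °C. TCA fixation, SRB stain, absorbance at 515 nm. Time-zero plates included; GI50 where 100×(T−T0)/(C−T0)=50.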

Experiment [2] can be described thus: Growth inhibition of human NCI-ADR-RES cells after 48 hrs by sulforhodamine B assay. In outline: (§6)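 NCI-60 panel cells grown in RPMI 1640 with 5% FBS and 2 mM L-glutamine, seeded at 5000–40,000 cells/well and preincubated 24 h. Five 10-fold dilutions (0.001–100 µM) from DMSO stocks were added for 48 h at 37 °C. Adherent cells were fixed with cold TCA (10% final) for 60 min at 4 °C, stained with 0.4% SRB, and read at 515 nm. GI50 was set where 100×(T−T0)/(C−T0)=50.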

Another experiment relates to IGROV-1. Briefly: Growth inhibition of human IGROV1 cells after 48 hrs by sulforhodamine B assay. The settings on record: IGROV-1, 48 h. A digest of the protocol:
as §5

Another experiment relates to UACC-62. In words: Growth inhibition of human UACC62 cells after 48 hrs by sulforhodamine B assay. The settings on record: UACC-62, 48 h. In outline: as §4
For another experiment, the system named is UACC-257. In words: Growth inhibition of human UACC257 cells after 48 hrs by sulforhodamine B assay. To be noted: UACC-257, 48 h. In outline:
as §4

The subject of the next experiment is Malme-3M. Briefly: Growth inhibition of human MALME-3M cells after 48 hrs by sulforhodamine B assay. A digest of the protocol: as §6
In the next experiment the test system is SNB-19. Briefly: Growth inhibition of human SNB19 cells after 48 hrs by sulforhodamine B assay. The settings on record: SNB-19, 48 h. In outline:
as §4

A further experiment deals with KM12. In words: Growth inhibition of human KM12 cells after 48 hrs by sulforhodamine B assay. The settings on record: KM12, 48 h. A digest of the protocol:
as §5

A further experiment has as its system NCI-H23. In words: Growth inhibition of human NCI-H23 cells after 48 hrs by sulforhodamine B assay. To be noted: NCI-H23, 48 h. A digest of the protocol: as §6
Another experiment relates to A549. In words: Growth inhibition of human A549/ATCC cells after 48 hrs by sulforhodamine B assay. To be noted: A549, 48 h. A digest of the protocol: as §5
The test system of a further experiment is SR. Briefly: Growth inhibition of human SR cells after 48 hrs by sulforhodamine B assay. A digest of the protocol:
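Suspension leukemia line in RPMI 1640 with 5% FBS and 2 mM L-glutamine, NCI-60 five-dose format ([…]), 48 h at 37 °C. Settled cells were fixed with 80% TCA (final 16%), stained with SRB and read at 515 nm. GI50 is where 100×(T−T0)/(C−T0)=50, with T0 measured at dosing.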

Experiment [3] relates to MOLT-4. Briefly: Growth inhibition of human MOLT4 cells after 48 hrs by sulforhodamine B assay. The settings on record: MOLT-4, 48 h. A digest of the protocol:
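NCI-60 suspension lines in RPMI 1640 with 5% FBS and 2 mM L-glutamine, preincubated 24 h. A five-concentration 10-fold series (0.001–100 µM) was given for 48 h at 37 °C. Settled cells were fixed with 80% TCA (16% final), stained with SRB, and read at 515 nm. GI50 was taken where 100×(T−T0)/(C−T0)=50, with T0 plates fixed at drug addition.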

Consider `CC(C)=CCC/C(C)=C/CC/C(C)=C/CC[C@]1(C)CCc2c3c(c(C)c(C)c2O1)OCN(CCCCCCCCO)C3`, for which the growth at 10 µM was 109% in the experiment on BT-549; 72.1% with OVCAR-8; 71.7% in the experiment on SK-MEL-2; -80.1% in the experiment with LOX IMVI; 75.3% in the experiment with HCT-15; 30.9% in the experiment with NCI-H522. The growth at 10 µM in the experiment with NCI-H322M is 65.3%; in the experiment on HOP-62, 63.2%; in the experiment with RPMI-8226, 71.2%; in the experiment with MOLT-4 [1], 2.94%. Moreover, the GI50 in the experiment with UO-31 amounted to 2370 nM; in the experiment with SN12C it was 2550 nM; with CAKI-1, 4380 nM; in experiment [2], 5500 nM; in the experiment on IGROV-1, 2880 nM; in the experiment on UACC-62, 2510 nM. Further, the GI50 is 2960 nM in the experiment on UACC-257; 3140 nM in the experiment with Malme-3M; 2470 nM in the experiment on SNB-19; 2930 nM in the experiment on KM12; 3160 nM in the experiment with NCI-H23; 2500 nM in the experiment with A549. The GI50 with SR came out at 2650 nM; with MOLT-4 [3], 3260 nM.
With `CC(C)=CCC/C(C)=C/CC/C(C)=C/CC[C@]1(C)CCc2c3c(cc(C)c2O1)OCN(CCCO)C3`, the growth at 10 µM in the experiment with BT-549 was 92%; with OVCAR-8, -77.7%; with SK-MEL-2, 107%; with LOX IMVI, -89.8%; with HCT-15, 0.85%; in the experiment on NCI-H522, -72.9%. Further, the growth at 10 µM with NCI-H322M was -62.1%; with HOP-62, -76.3%; with RPMI-8226, 2.29%; with MOLT-4 [1] it was -20.3%. Further, the GI50 in the experiment with UO-31 is 1470 nM; in the experiment on SN12C it was 1670 nM; in the experiment on CAKI-1 it was 2330 nM; in experiment [2], 1960 nM; in the experiment with IGROV-1, 1810 nM; in the experiment with UACC-62, 1810 nM. Besides, the GI50 in the experiment with UACC-257 came to 1790 nM; in the experiment with Malme-3M it was 2100 nM; with SNB-19, 1640 nM; in the experiment on KM12, 2100 nM; in the experiment with NCI-H23, 1880 nM; with A549 it was 1890 nM. Besides, the 50% growth inhibitory concentration (GI50) with SR was 1040 nM; in the experiment with MOLT-4 [3], 1920 nM.
